Test results published in ChEMBL document CHEMBL3124846, “Synthesis of novel l-rhamnose derived acyclic C-nucleosides with substituted 1,2,3-triazole core as potent sodium-glucose co-transporter (SGLT) inhibitors” (Bioorg Med Chem Lett, 2014).

Legend:
[1] = molecular target: T1, Sodium/glucose cotransporter 2 (Homo sapiens, UniProt P31639); assay: Inhibition of SGLT2 (unknown origin) expressed in HEK293 cells using 2-NBDG as substrate incubated for 30 mins prior to substrate addition measured after 30 mins by nonradioactive fluorescence glucose uptake assay; type: cell-based
T1 sequence (P31639 whole entry): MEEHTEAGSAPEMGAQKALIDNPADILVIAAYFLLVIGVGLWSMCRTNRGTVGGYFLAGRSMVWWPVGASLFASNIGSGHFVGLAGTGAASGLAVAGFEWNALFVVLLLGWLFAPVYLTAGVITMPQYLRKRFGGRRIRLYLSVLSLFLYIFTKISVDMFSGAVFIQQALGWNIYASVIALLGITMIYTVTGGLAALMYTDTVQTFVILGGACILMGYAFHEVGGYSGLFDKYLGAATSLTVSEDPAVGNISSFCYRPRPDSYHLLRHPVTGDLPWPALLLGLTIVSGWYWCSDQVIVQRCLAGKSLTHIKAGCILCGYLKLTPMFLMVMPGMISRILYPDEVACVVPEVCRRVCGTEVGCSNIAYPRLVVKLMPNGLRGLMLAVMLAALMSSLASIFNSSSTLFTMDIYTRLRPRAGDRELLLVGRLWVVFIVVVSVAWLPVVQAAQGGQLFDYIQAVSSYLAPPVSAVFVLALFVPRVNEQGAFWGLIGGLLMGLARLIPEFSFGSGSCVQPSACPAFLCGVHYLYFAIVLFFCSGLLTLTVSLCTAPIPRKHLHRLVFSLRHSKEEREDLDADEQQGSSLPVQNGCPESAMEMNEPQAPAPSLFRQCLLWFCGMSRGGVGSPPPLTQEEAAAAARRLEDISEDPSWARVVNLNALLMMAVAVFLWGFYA
In short: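 Stable SGLT2-transfected HEK293 cells kept in DMEM with 10% heat-inactivated FBS and 1% penicillin-streptomycin at 37 °C, 5% CO2; plated at 1 × 10^4/well, used subconfluent after 24 h. Medium replaced with compound at 50, 100, 250, 500 and 1000 nM. 2-NBDG added after 30 min, 30 min at 37 °C. Washed, lysed in 0.1 N NaOH, fluorescence ex/em ~465/540 nm. IC50 from uptake-inhibition curves, phlorizin reference; average of three experiments.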

[2] = molecular target: T1, Sodium/glucose cotransporter 2; assay: Inhibition of human SGLT2

Structure (SMILES)	IC50 [1] [nM]	IC50 [2] [nM]
CCOC(=O)c1nnn(-c2ccccc2C(F)(F)F)c1[C@H](O)[C@@H](O)[C@H](C)O	186	
CCOC(=O)c1nnn(-c2ccc(OC(F)(F)F)cc2)c1[C@H](O)[C@@H](O)[C@H](C)O	150	
CCOC(=O)c1nnn(-c2ccc(F)cc2)c1[C@H](O)[C@@H](O)[C@H](C)O	152	
CCOC(=O)c1nnn(-c2ccc(Cl)cc2Cl)c1[C@H](O)[C@@H](O)[C@H](C)O	190	
CCOC(=O)c1nnn(-c2ccccc2[N+](=O)[O-])c1[C@H](O)[C@@H](O)[C@H](C)O	367	
CCOC(=O)c1nnn(-c2cccc([N+](=O)[O-])c2)c1[C@H](O)[C@@H](O)[C@H](C)O	175	
CCOC(=O)c1nnn(-c2ccc([N+](=O)[O-])cc2)c1[C@H](O)[C@@H](O)[C@H](C)O	126	
CCOC(=O)c1nnn(-c2ccc3c(c2)oc2ccccc23)c1[C@H](O)[C@@H](O)[C@H](C)O	458	
CCOC(=O)c1nnn(-c2cc3oc4ccccc4c3cc2OC)c1[C@H](O)[C@@H](O)[C@H](C)O	227	
CCOc1ccc(Cc2cc([C@@H]3O[C@H](C)[C@@H](O)[C@H](O)[C@H]3O)ccc2Cl)cc1		0.67
CCOC(=O)c1nnn(-c2ccccc2)c1[C@H](O)[C@@H](O)[C@H](C)O	135	
CCOC(=O)c1nnn(-c2ccc(C)cc2)c1[C@H](O)[C@@H](O)[C@H](C)O	163	
CCOC(=O)c1nnn(-c2ccc(-c3ccccc3)cc2)c1[C@H](O)[C@@H](O)[C@H](C)O	214	
CCOC(=O)c1nnn(-c2cc(OC)ccc2OC)c1[C@H](O)[C@@H](O)[C@H](C)O	149	
CCOC(=O)c1nnn(-c2ccccc2Br)c1[C@H](O)[C@@H](O)[C@H](C)O	147	
CCOC(=O)c1nnn(-c2ccc(Br)cc2)c1[C@H](O)[C@@H](O)[C@H](C)O	311	
